# Screens from PubChem BioAssay.
# CRFBP-R2 agonist – agonists of human CRF-binding protein/CRF-R2 receptor complex; AID 588473; activation, % at 13.2 µM; HEK293 CRF-R2/CRF-BP, calcium dye fluorescence (FLIPR); percent of saturating CRF peptide response; 350,000 compounds, 0.46% hits;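 active = activation of at least 50%, plus an integration ratio under a set limit after plate pattern correction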;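 also: plate controls were neutral control wells without compound for no effect and CRF at EC100 for full effect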
# CRFBP-R2 block – CRF-BP/CRF-R2 complex antagonism. HEK293 CRF-R2/CRF-BP, CRF-induced calcium fluorescence. inhibition, % at 11.8 µM. 350,000 compounds, 0.59% hits;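 active = inhibition of the ligand-induced calcium signal above about 50% at the single tested concentration, limit read from the data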
# NRP1-CendR mod – alters CendR peptide binding to human NRP-1 | 360,000 compounds, 0.85% hits | AID 602438 | FAM-RPARPAR peptide binding to NRP-1, fluorescence polarization | O14786 | inhibition, % at 25 µM;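 active = inhibition or corrected inhibition above about 18%, plus a signal ratio from 0.5 to 1.5, limit read from the data, passing the limit was not always enough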
# Target sequence (O14786 whole entry, looked up): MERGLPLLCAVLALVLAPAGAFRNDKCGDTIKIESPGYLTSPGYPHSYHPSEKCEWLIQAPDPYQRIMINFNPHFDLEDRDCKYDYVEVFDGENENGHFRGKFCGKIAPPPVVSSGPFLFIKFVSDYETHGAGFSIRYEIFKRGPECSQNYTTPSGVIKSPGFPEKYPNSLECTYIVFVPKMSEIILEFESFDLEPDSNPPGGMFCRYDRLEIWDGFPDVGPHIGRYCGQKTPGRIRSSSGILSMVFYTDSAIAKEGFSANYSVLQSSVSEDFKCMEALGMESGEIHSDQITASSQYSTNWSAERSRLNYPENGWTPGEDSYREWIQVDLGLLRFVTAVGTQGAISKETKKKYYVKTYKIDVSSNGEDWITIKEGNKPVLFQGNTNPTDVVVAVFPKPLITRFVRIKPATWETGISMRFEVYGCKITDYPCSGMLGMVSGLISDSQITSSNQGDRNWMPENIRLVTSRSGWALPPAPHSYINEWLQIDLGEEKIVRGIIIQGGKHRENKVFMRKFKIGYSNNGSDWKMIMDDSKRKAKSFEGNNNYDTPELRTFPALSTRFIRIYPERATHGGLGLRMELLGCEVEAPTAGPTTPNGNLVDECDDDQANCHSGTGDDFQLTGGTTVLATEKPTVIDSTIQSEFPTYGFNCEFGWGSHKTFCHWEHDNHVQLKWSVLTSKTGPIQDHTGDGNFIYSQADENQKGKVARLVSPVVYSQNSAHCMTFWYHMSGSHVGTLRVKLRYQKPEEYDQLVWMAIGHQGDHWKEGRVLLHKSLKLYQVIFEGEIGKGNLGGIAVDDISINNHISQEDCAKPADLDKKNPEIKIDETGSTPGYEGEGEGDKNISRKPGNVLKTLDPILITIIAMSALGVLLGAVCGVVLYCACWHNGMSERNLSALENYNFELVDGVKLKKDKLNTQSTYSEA
# Tn6 DDE FP – DD(E)-Tn6 binding inhibition, primary FP screen | P02675 | Fibrin DD(E) TRITC-Tn6 fluorescence polarization displacement | inhibition, % at 8.3 µM | 370,000 compounds, 0.21% hits;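 active = inhibition above a per-campaign cutoff: mean of compounds within control limits plus 3 SD, cut at about 15% in these data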;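 also: 0% = median of all compound wells on the plate and 100% = blocking peptide control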
# Tn7 DDE FP – disrupts Tn7 cyclic peptide binding to fibrin D-Dimer-E complex; P02675; AID 720508; FP displacement of FITC-Tn7 peptide from fibrin DD(E); 0% = median of compound wells per plate; 370,000 compounds, 0.13% hits; inhibition, % at 8.3 µM;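 active = inhibition above the mean of compounds falling within the control limits plus 3 SD of them, cut at about 14% in these data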;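 also: 0% = plate median of compound wells and 100% = 10 µM Aha-Tn7 peptide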
#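 Measure: % inhibition scaled between sample-field median and high-control FP; Test system: human fibrin DD(E); Quantity: 2 µM final DD(E) protein; Doses: one dose, 8.3 µM nominal; Schedule: compound with protein 10 min, then 3 h after probe, room temperature; Detection: fluorescence polarization; Medium: Tris buffer with calcium and detergent, pH 7.8.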
# proKLK7 act – activates the human kallikrein-7 zymogen | AID 652039 | P49862 | activation, % at 7 µM | purified proKLK7, EDANS-DABCYL substrate fluorescence; 100% is mature enzyme control, 0% vehicle | 370,000 compounds, 0.9% hits;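 active = activation above the mean of all tested compounds plus 3 SD, computed per campaign excluding outliers beyond control limits, cut at about 13% in these data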
# * = called active by the depositor; . = not tested or not shown. This is a sample that favours compounds with a hit; in the whole collection about 2.9% have one here.
SMILES,CRFBP-R2 agonist,CRFBP-R2 block,NRP1-CendR mod,Tn6 DDE FP,Tn7 DDE FP,proKLK7 act
CCN(C(=O)C1CCN(c2ncccn2)CC1)c1ccccc1,.,.,.,4.1,-7.9,0.9
CCN(CC)C(=S)Sc1c(-c2ccccc2)c2cc(Cl)ccc2[nH]c1=O,70.7*,-11.7,6.1,-1.9,-3.3,0.3
Cc1cccc(COc2ccc(S(=O)(=O)N3CCOCC3)cc2[N+](=O)[O-])c1,-0.2,-3.0,19.6*,-3.8,-0.3,-0.1
CC1(C)Cc2c(C#N)c(NC3CCCCC3)nc(-c3ccco3)c2CO1,.,.,-45.7,.,.,.
CCOC(=O)c1csc(NC(=O)C2CCCN(S(=O)(=O)c3cccs3)C2)n1 (stereo not drawn),.,.,.,4.5,8.0,-0.2
CC1CCC(NC(=O)CCN2C(=O)C3CC=CCC3C2=O)CC1 (stereo not drawn),-0.6,106.3*,19.4,7.7,-1.2,0.8
CC(C)(C)NC(=O)C[C@H]1C[C@H](C(=O)N2CCOCC2)[C@@]2(C)c3[nH]c4cc(-c5ccco5)ccc4c3CCN2C1=O,-3.2,-5.7,-22.2,.,.,.
C=CCN(CC#Cc1ccccc1)Cc1ccc2c(c1)OCO2,.,.,.,4.2,7.2,-0.2
Cc1ccc(OCCC(=O)OCC(=O)NCc2ccccc2)cc1,-1.1,5.4,-4.3,6.0,7.0,-0.2
O=C(COc1cc2oc(=O)c3c(c2cc1Cl)CCC3)NCCN1CCOCC1,0.5,0.3,13.0,-4.0,-2.2,0.0
CC1(C)CCC/C(=C\c2ccccc2)C1=O,-1.3,-0.6,19.7*,5.9,8.1,0.2
O=C(Nc1nnc(SCC(=O)N2CCCC2)s1)C1CC(=O)N(c2ccc(F)cc2)C1 (stereo not drawn),-0.2,9.8,-7.8,2.8,0.9,-0.2
Cc1ccc(S(=O)(=O)N2CCC(=O)N(C(COCc3cccc(C(F)(F)F)c3)C(C)C)CC2)cc1 (stereo not drawn),3.1,-8.8,22.8*,.,.,.
CC(C)(C)c1ccc(-c2nnc(SCC(=O)Nc3ccc(S(=O)(=O)Nc4nccs4)cc3)n2-c2ccc(Cl)cc2)cc1,.,.,.,1.6,-6.6,-0.5
O=C(COc1ccccc1)Nc1cccc(-c2cn3cccnc3n2)c1,0.8,-2.6,-2.7,-4.7,3.5,-5.1
Nc1ccn([C@@H]2O[C@H](C(=O)NCc3ccc4c(c3)OCO4)[C@@H](O)[C@H]2O)c(=O)n1,.,.,26.5*,1.4,-6.5,-0.9
Cc1cc(=O)n2nc(N3CCCC(C(=O)N4CCOCC4)C3)sc2n1 (stereo not drawn),0.4,-5.2,44.4*,-2.1,0.1,-0.4
Cc1cc(C)nc(N2CCC(C(=O)N(C)CCc3ccccc3)CC2)n1,.,.,.,2.0,-2.2,0.3
CC(=O)Nc1ccc(S(=O)(=O)N2CCC(C(=O)O)(c3ccccc3)CC2)cc1,-2.1,7.7,11.4,7.9,-0.8,0.7
O=C(NC1CC1)c1cccc2c1C(=O)c1ccc(N3CCC(Cc4ccccc4)CC3)cc1S2(=O)=O,83.2*,-39.7,-140.4,-6.4,-4.4,-0.9
NS(=O)(=O)c1ccc(CNC(=S)NCc2ccc(F)cc2)cc1,0.1,2.4,25.1*,-8.9,1.3,0.3
C=CCN=C1NC(c2ccccc2)C(C(=O)OC)=C(C)N1C (stereo not drawn),.,.,.,-2.0,-0.8,-1.0
COc1ccc(NC(=O)CCN2CCCCCC2)cc1,0.0,80.2*,3.3,7.7,-0.7,-0.3
COc1ccc(NC(=O)C(NC(=O)c2ccc(=O)[nH]c2)c2ccc(C)cc2)cc1 (stereo not drawn),-0.1,21.0,-5.7,1.4,-8.2,0.5
Nc1[nH]c(C(=O)c2ccccc2)c(-c2ccc(Cl)cc2Cl)c1C(=O)NCCC1=CCCCC1,.,.,.,0.3,1.0,.
SMILES,CRFBP-R2 agonist,CRFBP-R2 block,NRP1-CendR mod,Tn6 DDE FP,Tn7 DDE FP,proKLK7 act
Cc1ccc(-c2cc(C(F)F)n3ncc(C(=O)N4CCN(c5cccc(C)c5C)CC4)c3n2)cc1,9.2,-15.1,1.2,0.8,-1.2,-0.5
CC(C)CCOP(=O)(c1ccc(N(C)C)cc1)C(Nc1ccccc1)c1ccc(N(C)C)cc1 (stereo not drawn),7.6,110.6*,-6.0,6.1,3.8,0.1
Oc1ccccc1C=NCCN1CCN(CCN=Cc2ccccc2O)C1c1ccccc1O (stereo not drawn),-4.7,66.2*,22.1*,2.3,-1.0,1.1
C[C@H](CO)N1C[C@H](C)[C@@H](CN(C)S(C)(=O)=O)Oc2ccc(NC(=O)NC3CCCCC3)cc2C1=O,-0.6,1.0,31.1*,-3.3,2.2,0.5
Cc1ccc(COn2c(-c3ccc(Cl)cc3Cl)nc3ncccc32)cc1,-1.9,7.5,33.4*,-5.0,-6.9,-0.3
Cc1cc(OCc2nn[nH]n2)c2c(C)c(CC(=O)O)c(=O)oc2c1,-1.0,-3.0,-6.4,2.5,5.0,11.5
C#CCn1c(S(=O)(=O)Cc2ccc(C)cc2)nc(-c2ccccc2)c1-c1ccccc1,5.4,-11.9,-20.0,-3.8,3.4,0.1
COCCN(C(=O)c1ccc2c(c1)S(=O)(=O)N=C1CCCCCN12)c1c(N)n(CC(C)C)c(=O)[nH]c1=O,1.1,4.2,-5.5,-4.0,-0.5,0.4
COc1cc2c(cc1OC)C(=O)C(Br)CC2 (stereo not drawn),-2.1,-1.5,25.5*,.,.,.
COc1ccc(CCNC(=O)C2CCC(C(C)(C)C)CC2)cc1OC (stereo not drawn),-0.9,15.4,34.0*,8.3,3.7,-0.8
Cc1nc2ccc(NC(=O)c3ccc(F)cc3F)cc2c(=O)[nH]1,.,.,.,-4.0,-3.5,0.1
CCN(CC)C(=O)O[C@H]1CC[C@@]23CCCN2C(=O)CCC[C@H]3[C@H]1C,.,.,.,2.5,6.5,.
Cc1nn(CCCC(=O)Nc2cc(Oc3ccc(F)cc3)cc([N+](=O)[O-])c2)c(C)c1[N+](=O)[O-],9.7,-10.1,-7.4,6.9,-0.3,0.4
COc1ccc(/C=C(/C(=O)c2ccc(Cl)cc2Cl)n2cncn2)cc1,-0.2,-41.1,-5.0,-5.4,-9.1,0.4
Cc1ccc(S(=O)(=O)N2CCN(CC(=O)N(CC(C)C)c3c(N)n(CC(C)C)c(=O)[nH]c3=O)CC2)c(C)c1,-0.3,8.5,48.7*,-1.8,-6.0,1.1
N=C1/C(=C/c2coc3ccccc3c2=O)C(=O)N=C2SC(c3ccco3)=NN12,168.1*,-105.2,134.7,.,.,.
CC[n+]1c(/C=C2\Sc3ccccc3N2C)ccc2cccc(C)c21,124.1*,-166.9,-77.2,-8.5,-24.2,-0.2
O=c1oc(/C=C/c2ccccc2)nc2sc3c(c12)CCC3,2.5,5.4,25.1*,5.6,7.2,0.1
CC(C)(C)C(=O)c1c(N)[nH]c(C(=O)c2ccccc2)c1-c1ccc([N+](=O)[O-])cc1,.,.,.,-6.7,1.8,1.1
CCN(CC)C(=O)CC[C@@H]1CC[C@]2(CCCN(Cc3cccc4ccccc34)C2)O1,.,.,.,6.1,-4.6,0.3
CCCc1nc(SCc2ccc(Cl)cc2Cl)n[nH]1,0.1,59.0*,-3.1,3.8,1.0,0.5
CC1=NOC(=O)/C1=C\c1ccc(-c2ccccc2Br)o1,50.7*,-31.8,-76.0,1.3,2.5,0.2
O=[N+]([O-])c1ccc(N=Nc2ccc(O)cc2O)cc1,6.8,26.4,5.6,9.2,-7.9,-0.4
N#CC1=C(N)OC(c2ccccc2)=C(C#N)C1c1ccc2c(c1)OCO2 (stereo not drawn),0.7,-19.0,0.0,3.9,1.6,0.6
